The source made the active and inactive calls. The calls are words filed in the database; no cut-off is given here.
Assays:
[1] = test system: HepG2; assay: Cytotoxicity against human HepG2 cells assessed as effect on ribosome RNA gene level at up to 100 uM after 14 days by quantitative real-time PCR assay; format: cell-based; conditions: hepg2, 336 h
Summary of the method: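 HepG2 or CEM cells incubated 14 days with compound up to 100 μM, ddC as control. Medium and compound replenished on days 7 and 11. Mitochondrial COXII gene and nuclear rDNA measured by multiplex quantitative RT-PCR.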

[2] = test system: Hepatitis C virus; assay: Antiviral activity against Hepatitis C virus JFH1 assessed as viral RNA level by quantitative real-time PCR; format: functional, organism-based, Hepacivirus hominis; conditions: JFH-1
[3] = test system: Hepatitis C virus; assay: Antiviral activity against Hepatitis C virus harboring NS5B polymerase S282T mutant gene infected in human HuH7 cells by luciferase-based replicon assay; format: functional, Hepacivirus hominis; conditions: Huh-7
[4] = test system: Influenza A virus; assay: Antiviral activity against Influenza A virus (A/Brisbane/10/2007(H3N2)) infected in HFF by neutral red assay; format: functional, organism-based
[5] = test system: Hepatitis C virus; assay: Antiviral activity against Hepatitis C virus assessed as inhibition of viral rebound at 2 uM after 3 weeks in presence of G418; format: functional, organism-based; conditions: Hepacivirus hominis
Summary of the method: (§1)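 ET-lunet replicon cells, 1 × 10^5/well, no G418, with compound at 0.1, 1 or 2 μM (final DMSO 0.5%). Passaged 1:3 or 1:4 every 3–4 days for 3 weeks with fresh compound, then 3 more weeks with 0.25 mg/ml G418 and no inhibitor. HCV RNA by RT-PCR normalized to rRNA (ΔΔCt vs DMSO) at each passage. Crystal violet colony staining at 6 weeks.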

[6] = molecular target: T1, DNA-directed RNA polymerase II subunit RPB1 (Homo sapiens, UniProt P24928); assay: Inhibition of human RNA polymerase at 2 uM
[7] = test system: Hepatitis C virus; assay: Antiviral activity against Hepatitis C virus H77; format: functional, organism-based, Hepacivirus hominis; conditions: genotype 1a H77
[8] = test system: Hepatitis C virus; assay: Antiviral activity against Hepatitis C virus assessed as clearance of HCV from replicon cells at 1 uM; format: functional, organism-based; conditions: Hepacivirus hominis; summary of the method: as §1
[9] = test system: Hepatitis C virus; assay: Antiviral activity against Hepatitis C virus isolate Con1 harboring Btat protein assessed as viral RNA level by quantitative real-time PCR; format: functional, organism-based, Hepacivirus hominis
[10] = Cytotoxicity against human myeloid progenitor cells after 14 to 16 days by colony formation assay; format: cell-based
Summary of the method: (§2)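 Normal human bone marrow erythroid and myeloid progenitors, 2 × 10^4 cells per culture in methylcellulose with rh-SCF 50 ng/ml, rh-IL-3 10 ng/ml, rh-GM-CSF 10 ng/ml and rh-EPO 3 U/ml. Compound up to 50 μM, DMSO control 0.1%, 14–16 days.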

[11] = test system: Hepatitis C virus; assay: Antiviral activity against Hepatitis C virus harboring NS5B polymerase S96T mutant gene infected in human lunet cells by luciferase-based replicon assay; format: functional, Hepacivirus hominis
Summary of the method: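 ET-lunet cells with the ET genotype 1b replicon, wild-type or S96T/N142T (ET replicon with these mutations electroporated into Lunet cells, selected in 0.2 mg/ml G418). 3,000 cells/well, 4 days with serially diluted compound. Firefly luciferase luminescence read-out; EC90 from dose–response.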

[12] = Cytotoxicity against human erythroid progenitor cells after 14 to 16 days by colony formation assay; format: cell-based; summary of the method: as §2
[13] = molecular target: T1, DNA-directed RNA polymerase II subunit RPB1; assay: Inhibition of human RNA polymerase 2 assessed as synthesis of RNA products at 500 uM
Summary of the method: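 In vitro transcription by HeLa nuclear extract from CMV immediate-early promoter DNA. Mix: 400 μM ATP, CTP and UTP, 16 μM GTP, [α-32P]GTP, 3 mM MgCl2, in 20 mM HEPES pH 7.9 buffer with KCl, EDTA, DTT and glycerol. Inhibitor up to 1 mM. 30°C for 60 min. RNA purified, run on 6% sequencing gel and quantified by phosphorimager.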

## CC(C)OC(=O)[C@H](C)NP(=O)(OC[C@H]1O[C@@H](n2ccc(=O)[nH]c2=O)[C@](C)(F)[C@@H]1O)Oc1ccccc1 (stereo partly specified)
[1]
  Activity: Non-toxic
[2]
  EC50: 180 nM
  EC90: 520 nM
[3]
  EC90: 7400 nM
[4]
  EC50: > 100000 nM
[5]
  inhibition: Active
[6]
  fold change (FC): 5
[7]
  EC50: 190 nM
  EC90: 340 nM
[8]
  Activity: Active
[9]
  EC50: 90 nM
  EC90: 650 nM
[10]
  CC50: > 50000 nM
[11]
  EC90: 390 nM
[12]
  CC50: > 50000 nM

## C[C@@]1(F)[C@H](O)[C@@H](COP(=O)(O)OP(=O)(O)OP(=O)(O)O)O[C@H]1n1ccc(=O)[nH]c1=O [GS-461203]
[13]
  inhibition: 85%
